Results from publication PMC6839450 (ACS chemical biology, 2015).

Assays:
Assay in all cases: Cell viability
Conditions in all cases: Ac-peptide, up to 20 μM, 24 h, CellTiter-Glo
OCI-AML3 cells = type: cell-based
Summary of the method: (§1)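 Cells in OptiMEM with penicillin/streptomycin: MEFs (wild-type or Bax−/−Bak−/−) at 2.5 × 10^3 per well, adhered overnight and washed; OCI-AML3 at 1 × 10^4 per well. Serial dilutions of peptide from a 10 mM DMSO stock, or vehicle, were applied for 2 h at 37 °C serum-free, then FBS was added to 10%. CellTiter-Glo luminescence was read 24 h post-treatment.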

wild-type MEFs = type: cell-based, mouse
Summary of the method: as §1

Bax−/−Bak−/− (DKO) MEFs = type: cell-based, mouse
Summary of the method: as §1

BIM BH3_2: unmodified BIM BH3 domain peptide, amino acids 145–164; N-terminal cap depends on the assay
no effect: Effect on viability of OCI-AML3 cells (in words) (OCI-AML3 cells) | Effect on viability of wild-type MEFs (in words) (wild-type MEFs) | Effect on viability of Bax−/−Bak−/− (DKO) MEFs (in words) (Bax−/−Bak−/− (DKO) MEFs)
